Results as given in ChEMBL document CHEMBL4406921, “Discovery of Axelopran (TD-1211): A Peripherally Restricted μ-Opioid Receptor Antagonist” (ACS Med Chem Lett, 2019).
Activity calls are given as the source filed them. The calls are words filed in the database; no cut-off is given here.

How the values were obtained:
Canis familiaris [1] = assay: Reversal of morphine-induced sedation in Beagle dog at 3 mg/kg, po administered with compound prior to morphine challenge and measured up to 120 mins post-mophine administration; format: functional, organism-based; details: Canis lupus familiaris
Mu-type opioid receptor [2] = target: T1, Mu-type opioid receptor (Homo sapiens, UniProt P35372); assay: Displacement of [3H]-DPN from recombinant human mu opioid receptor expressed in CHO-K1 cell membranes by radioligand binding assay
T1 sequence (P35372 whole entry): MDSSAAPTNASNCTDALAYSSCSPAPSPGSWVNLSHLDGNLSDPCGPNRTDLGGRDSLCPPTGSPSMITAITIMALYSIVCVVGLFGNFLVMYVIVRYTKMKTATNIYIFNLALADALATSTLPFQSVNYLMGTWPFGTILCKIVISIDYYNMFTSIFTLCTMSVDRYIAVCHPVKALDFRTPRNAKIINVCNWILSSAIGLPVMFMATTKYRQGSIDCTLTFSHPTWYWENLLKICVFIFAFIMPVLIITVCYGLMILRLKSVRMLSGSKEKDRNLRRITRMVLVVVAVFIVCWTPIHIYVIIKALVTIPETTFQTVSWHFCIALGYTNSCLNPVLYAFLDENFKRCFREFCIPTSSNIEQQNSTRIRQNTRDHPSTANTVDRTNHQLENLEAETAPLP
Outline: (§1)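 Membranes from CHO-K1 cells stably transfected with human recombinant μ or δ receptor, or guinea pig κ receptor; competition with [3H]-DPN radioligand; affinity reported as pKi.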

[3] = target: T2, Delta-type opioid receptor (Homo sapiens, UniProt P41143); assay: Displacement of [3H]-DPN from recombinant human delta opioid receptor expressed in CHO-K1 cell membranes by radioligand binding assay; outline: as §1
T2 sequence (P41143 whole entry): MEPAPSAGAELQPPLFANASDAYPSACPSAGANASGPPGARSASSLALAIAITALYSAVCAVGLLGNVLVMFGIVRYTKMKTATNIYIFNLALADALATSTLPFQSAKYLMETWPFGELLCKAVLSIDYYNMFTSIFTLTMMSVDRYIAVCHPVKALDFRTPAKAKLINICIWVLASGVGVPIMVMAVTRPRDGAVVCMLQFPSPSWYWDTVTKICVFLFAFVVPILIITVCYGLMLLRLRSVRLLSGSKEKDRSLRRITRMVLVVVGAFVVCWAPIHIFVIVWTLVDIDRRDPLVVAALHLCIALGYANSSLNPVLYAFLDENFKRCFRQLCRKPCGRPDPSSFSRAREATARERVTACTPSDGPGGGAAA

[4] = target: T3, Kappa-type opioid receptor (Cavia porcellus, UniProt P41144); assay: Displacement of [3H]-DPN from guinea pig kappa opioid receptor expressed in CHO-K1 cell membranes by radioligand binding assay; outline: as §1
T3 sequence (P41144 whole entry): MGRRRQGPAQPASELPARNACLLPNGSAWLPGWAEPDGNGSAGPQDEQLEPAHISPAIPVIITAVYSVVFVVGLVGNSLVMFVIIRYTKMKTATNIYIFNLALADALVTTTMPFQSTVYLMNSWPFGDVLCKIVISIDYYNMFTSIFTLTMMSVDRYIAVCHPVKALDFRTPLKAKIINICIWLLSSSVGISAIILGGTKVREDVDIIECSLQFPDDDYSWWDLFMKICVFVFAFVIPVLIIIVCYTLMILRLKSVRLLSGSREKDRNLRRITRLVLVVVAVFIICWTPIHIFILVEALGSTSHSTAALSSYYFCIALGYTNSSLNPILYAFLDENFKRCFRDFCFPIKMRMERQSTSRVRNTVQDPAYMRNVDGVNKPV

Mu-type opioid receptor [5] = target: T1, Mu-type opioid receptor; assay: Antagonist activity at human recombinant mu opioid receptor expressed in CHO-K1 cell membranes assessed as intrinsic activity at 10 pM to 20 uM incubated for 30 mins in presence of Eu-GTP by DELFIA GTP binding assay relative to DAMGO
[6] = Half life in rat liver microsomes at 3 uM; format: ADME, Microsome
[7] = Half life in dog liver microsomes at 3 uM; format: ADME, Canis lupus familiaris, Microsome
[8] = Half life in human liver microsomes at 3 uM; format: ADME, Microsome
[9] = Permeability coefficient, Kp in human Caco2 cells; format: ADME, cell-based; details: Caco-2, read-out: Kp
[10] = Cmax in Sprague-Dawley rat at 5 mg/kg, po administered via gavage; format: ADME, organism-based; parameters: dose 5 mg/kg, route oral; details: in vivo
[11] = AUC(0 to t) in Sprague-Dawley rat at 5 mg/kg, po administered via gavage; format: ADME, organism-based; details: in vivo
[12] = Half life in Sprague-Dawley rat at 5 mg/kg, po administered via gavage; format: ADME, organism-based; details: in vivo
[13] = Oral bioavailability in Sprague-Dawley rat at 5 mg/kg administered via gavage; format: ADME, organism-based; details: in vivo
Mus musculus [14] = assay: Inhibition of morphine-induced delays in intestinal transit in po dosed ICR mouse administered via gavage pretreated with compound and 30 mins later injected with morphine followed 5 mins later by ingestion of test meal and measured after 60 mins; format: functional; details: for ED50: read-out: ID50 (the source's name)
Outline: (§2)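 Mice dosed orally; reversal of morphine-induced delay in intestinal transit, delay in gastric emptying, or hot plate antinociception measured; dose-dependent responses fitted to give ID50 in mg/kg.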

Mus musculus [15] = assay: Inhibition of morphine-induced delays in gastric emptying in po dosed ICR mouse administered via gavage pretreated with compound and 30 mins later injected with morphine followed 5 mins later by ingestion of test meal and measured after 60 mins; format: functional; details: for ED50: read-out: ID50 (the source's name); outline: as §2
Mus musculus [16] = assay: Inhibition of morphine-induced antinociceptive activity in po dosed ICR mouse administered via gavage pretreated with compound and 30 mins later injected with morphine and measured after 30 mins by hot plate test; format: functional; details: for ED50: read-out: ID50 (the source's name); outline: as §2
Mus musculus [17] = organism: Mus musculus; assay: Peripheral selectivity index, ratio of ID50 for inhibition of morphine-induced antinociceptive activity in ICR mouse to ID50 for inhibition of morphine-induced delays in intestinal transit in ICR mouse; format: functional
Outline: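 Mice were dosed orally with antagonist at several doses and challenged with morphine. ID50 values were taken from dose-dependent reversal of morphine-induced hot plate antinociception (CNS) and of morphine-induced delay in intestinal transit (peripheral). The index is the hot plate ID50 divided by the intestinal transit ID50.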

Mus musculus [18] = organism: Mus musculus; assay: Peripheral selectivity index, ratio of ID50 for inhibition of morphine-induced delays in gastric emptying in ICR mouse to ID50 for inhibition of morphine-induced delays in intestinal transit in ICR mouse; format: functional
Mu-type opioid receptor [19] = target: T1, Mu-type opioid receptor; assay: Antagonist activity at human recombinant mu opioid receptor expressed in CHO-K1 cell membrane assessed as inhibition of DAMGO-induced GTP binding incubated for 30 mins in presence of Eu-GTP by DELFIA GTP binding assay
[20] = target: T2, Delta-type opioid receptor; assay: Antagonist activity at human recombinant delta opioid receptor expressed in CHO-K1 cell membrane assessed as inhibition of DPDPE-induced [35S]-GTPgammaS binding incubated for 30 mins by time resolved fluorescence assay
[21] = target: Kappa-type opioid receptor (Cavia porcellus) (UniProt P41144); assay: Antagonist activity at guinea pig recombinant kappa opioid receptor expressed in CHO-K1 cell membrane assessed as inhibition of U69593-induced [35S]-GTPgammaS binding incubated for 30 mins by time resolved fluorescence assay
Kappa-type opioid receptor (Cavia porcellus), sequence (P41144 whole entry): as above

Mu-type opioid receptor [22] = target: Mu-type opioid receptor (Cavia porcellus, UniProt P97266); assay: Antagonist activity at mu opioid receptor in guinea pig ileum assessed as inhibition of electric field stimulated contractions incubated for 15 mins in presence of endomorphin-1; format: tissue-based; details: read-out: pA2 (converted)
Mu-type opioid receptor (Cavia porcellus, UniProt P97266), sequence (P97266 whole entry): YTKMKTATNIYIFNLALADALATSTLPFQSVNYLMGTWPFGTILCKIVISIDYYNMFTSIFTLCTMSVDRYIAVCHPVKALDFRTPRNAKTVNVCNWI

[23] = target: T3, Kappa-type opioid receptor; assay: Antagonist activity at kappa opioid receptor in guinea pig ileum assessed as inhibition of electric field stimulated tissue contraction incubated for 15 mins in presence of U69593; format: tissue-based; details: read-out: pA2 (converted)
Mesocricetus auratus = organism: Mesocricetus auratus; assay: Antagonist activity at delta opiod receptor in golden syrian hamster vas deferens assessed as inhibition of electric field stimulated tissue contraction incubated for 15 mins in presence of […]
[24] = Oral bioavailability in fasted female Beagle dog; format: ADME, organism-based, Canis lupus familiaris; details: in vivo
[25] = Oral bioavailability in fasted male Beagle dog; format: ADME, organism-based, Canis lupus familiaris; details: in vivo
[26] = Protein binding in human plasma; format: ADME, cell-free; details: read-out: PPB
[27] = Efflux ratio of permeability in human Caco2 cells; format: ADME, cell-based; details: Caco-2
MDR1 = assay: Efflux ratio of permeability in dog MDCK-MDR1 cells; format: ADME, cell-based, Canis lupus familiaris
[28] = Drug uptake in rat cerebrospinal fluid at 20 mg/kg, po; format: ADME, organism-based; details: in vivo
Outline: (§3)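 Rats given 20 mg/kg orally; CSF, brain and plasma concentrations measured to estimate CNS penetration.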

[29] = Drug uptake in rat brain at 20 mg/kg, po; format: ADME, organism-based; details: in vivo; outline: as §3
Rattus norvegicus [30] = assay: Reversal of loperamide-induced delay in gastric emptying in po dosed Sprague-Dawley rat administered with compound and loperamide at 35 mins and 5 mins prior to test meal respectively measured after 60 mins; format: functional; details: read-out: ID50 (the source's name)
Rattus norvegicus [31] = assay: Reversal of castor oil-induced diarrhea in po dosed Sprague-Dawley rat po administered with compound and loperamide at 45 mins and 15 mins prior to castor oil administration and measured after 2 hrs; format: functional; details: read-out: ID50 (the source's name)
Canis familiaris [32] = assay: Inhibition of loperamide-induced gastrointestinal contraction in Beagle dog at 3 mg/kg, po incubated with compound followed 15 mins later by treated with loperamide and measured for 30 mins; format: functional, organism-based; details: Canis lupus familiaris
Mus musculus [33] = assay: Inhibition of morphine-dependent CNS-mediated withdrawal response in Swiss Webster mouse at 30 mg/kg, po after 60 mins; format: functional, organism-based
Rattus norvegicus [34] = assay: Reversal of morphine-induced antinociception in Sprague-Dawley rat at >60 mg/kg, po pretreated for 30 mins followed by morphine injection and measured after 60 mins by hot plate test; format: functional, organism-based
Canis familiaris [35] = assay: Reversal of morphine-induced antinociception in Beagle dog at 3 mg/kg, po treated with compound prior to morphine challenge measured after 15 to 45 mins by hot plate test; format: functional, organism-based; details: Canis lupus familiaris
[36] = Half life in rat liver microsomes at 15 uM; format: ADME, Microsome
[37] = Cmax in Sprague-Dawley rat at 100 mg/kg, po administered via gavage; format: ADME, organism-based; parameters: dose 100 mg/kg, route oral; details: in vivo
[38] = AUC(0 to t) in Sprague-Dawley rat at 100 mg/kg, po administered via gavage; format: ADME, organism-based; details: in vivo
[39] = Half life in Sprague-Dawley rat at 100 mg/kg, po administered via gavage; format: ADME, organism-based; details: in vivo
Outline: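 Male Sprague–Dawley rats received 100 mg/kg by oral gavage, with n = 3. Plasma half-life was taken from the pharmacokinetic profile alongside Cmax, AUC(0–t) and oral bioavailability.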

[40] = Oral bioavailability in Sprague-Dawley rat at 100 mg/kg administered via gavage; format: ADME, organism-based; details: in vivo
[41] = Oral bioavailability in human; format: ADME, organism-based; details: in vivo

| SMILES | Ki (Mu-type opioid receptor [2]) | Ki [3] | Ki [4] | Intrinsic activity (Mu-type opioid receptor [5]) | half-life at 3 µM [6] | half-life at 3 µM [7] | half-life at 3 µM [8] | Papp [9] | Cmax [10] | AUC(0-t) [11] | half-life [12] | bioavailability [13] | inhibition (Mus musculus [14]) | ED50 (Mus musculus [14]) | inhibition (Mus musculus [15]) | ED50 (Mus musculus [15]) | inhibition (Mus musculus [16]) | ED50 (Mus musculus [16]) | Selectivity Index (Mus musculus [17]) | Selectivity Index (Mus musculus [18]) | also measured |
| --- | --- | --- | --- | --- | --- | --- | --- | --- | --- | --- | --- | --- | --- | --- | --- | --- | --- | --- | --- | --- | --- |
| NC(=O)c1cccc([C@H]2C[C@H]3CC[C@@H](C2)N3CCN(CC2CCCCC2)C(=O)[C@@H](O)CO)c1.O=S(=O)(O)O [AXELOPRAN SULFATE] | 0.158 nM | 1.58 nM | 0.126 nM | -3% | 1.45 h | 0.45 h | 1.5 h | 5 ×10⁻⁶ cm/s | 210 ng/mL | 470 ng·h/mL | 1.3 h | 27% | Dose-dependent effect | 0.35 mg/kg | Dose-dependent effect | 0.087 mg/kg | Dose-dependent effect | 14 mg/kg | 40 | 161 | inhibition (Canis familiaris [1]): Active; pKb (Mu-type opioid receptor [19]): 9.6; pKb [20]: 8.8; pKb [21]: 9.5; Kb (Mu-type opioid receptor [22]): 0.0794 nM; Kb [23]: 1.58 nM; pKb (Mesocricetus auratus): 8.4; bioavailability [24]: 29%; bioavailability [25]: 45%; fraction unbound [26]: 0.7 to 0.77; efflux ratio [27]: 10; efflux ratio (MDR1): 24; Drug uptake [28]: < 2%; Drug uptake [29]: < 2%; ED50 (Rattus norvegicus [30]): 0.24 mg/kg; ED50 (Rattus norvegicus [31]): 0.01 mg/kg; inhibition (Canis familiaris [32]): Active; inhibition (Mus musculus [33]): inactive; inhibition (Rattus norvegicus [34]): Active; inhibition (Canis familiaris [35]): Active |
| NC(=O)c1cccc([C@H]2C[C@H]3CC[C@@H](C2)N3CCN(CCCc2ccccc2)C(=O)CO)c1 | 0.794 nM | 31.6 nM | 0.501 nM | -13% | – | – | – | 26 ×10⁻⁶ cm/s | – | – | – | – | – | – | – | – | – | – | – | – | half-life at 15 µM [36]: 0.533 h |
| C[N+]1(CC2CC2)CC[C@]23c4c5ccc(O)c4O[C@H]2C(=O)CC[C@@]3(O)[C@H]1C5.[Br-] (stereo partly drawn) [METHYLNALTREXONE BROMIDE] | – | – | – | 19% | > 1.5 h | > 1.5 h | > 1.5 h | 2 ×10⁻⁶ cm/s | – | – | – | – | – | 67 mg/kg | – | 25 mg/kg | – | – | – | – | Cmax [37]: 570 ng/mL; AUC(0-t) [38]: 490 ng·h/mL; half-life [39]: 2.8 h; bioavailability [40]: 2.6%; bioavailability [41]: < 1% |
| NC(=O)c1cccc([C@H]2C[C@H]3CC[C@@H](C2)N3CCN(CC2CCC(F)(F)CC2)C(=O)CO)c1 | 0.126 nM | 12.6 nM | 0.251 nM | -5% | 1.5 h | 1.5 h | 1.5 h | 14 ×10⁻⁶ cm/s | 390 ng/mL | 1200 ng·h/mL | 2 h | 30% | Dose-dependent effect | 0.23 mg/kg | Dose-dependent effect | 0.03 mg/kg | Dose-dependent effect | 4.4 mg/kg | 19 | 147 | – |
